# Test results taken from publication PMC8154590 (The Journal of antibiotics, 2021).
# Structures can show the parent of a compound that is named as a salt.
# Test system: M. smegmatis 70S ribosome (spectinomycin site: helix-34 of 16S rRNA and RpsE protein)
# Experiment: cell-free translation, luciferase read-out
# Format: biochemical, Mycolicibacterium smegmatis
# Conditions: purified 70S ribosomes, firefly luciferase mRNA
# How it was run: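 Purified M. smegmatis 70S ribosomes were used in translation reactions programmed with firefly luciferase mRNA that was transcribed in vitro with T7 RNA polymerase. Inhibition was read as loss of luciferase activity. IC50 was taken as the drug concentration that inhibits luciferase activity by 50%.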
row,Structure (SMILES),Ribosome translation inhibition IC50
1,"CN[C@@H]1[C@H](O)[C@H](NC)[C@H]2O[C@@]3(O)C(=O)C[C@@H](C)O[C@H]3O[C@@H]2[C@H]1O [compound 1, Spectinomycin]",0.36 mg/L
2,"CN[C@@H]1[C@H](O)[C@H](NC)[C@H]2O[C@@]3(O)C(=O)C[C@@H](C)O[C@H]3O[C@@H]2[C@@H]1Cl [compound 8, 6-Epi-chloro-6-deoxyspectinomycin dihydrochloride]",54.7 mg/L
3,"CN[C@H]1[C@@H](O)[C@@H](NC)C[C@H]2O[C@@H]3O[C@H](C)C[C@@](O)(CNCc4ccc(F)cc4)[C@]3(O)O[C@H]12 [compound 7, 6-Deoxy-3’-dihydro-3’(R)-[(4-fluorobenzyl)aminomethyl]spectinomycin trihydrochloride]",23.3 mg/L

# Continued, values first:
row,Ribosome translation inhibition IC50,Structure (SMILES)
1,> 60 mg/L,"CN[C@H]1C[C@@H](NC)[C@H](O)[C@H]2O[C@@H]3O[C@H](C)CC(=O)[C@]3(O)O[C@@H]21 [compound 9, 2-Deoxyspectinomycin dihydrochloride]"
2,10.2 mg/L,"CN[C@H]1C[C@@H](NC)[C@H](O)[C@H]2O[C@@H]3O[C@H](C)C[C@@H](NC(=O)Cc4ccccn4)[C@]3(O)O[C@@H]21 [compound 10, 2-Deoxy-3’-deoxy-3’-dihydro-3’(R)-[(pyridin-2-yl)acetylamino]spectinomycin dihydrochloride]"
